According to ChEMBL document CHEMBL5113395, “Azetidin-2-one-based small molecules as dual hHDAC6/HDAC8 inhibitors: Investigation of their mechanism of action and impact of dual inhibition profile on cell viability” (Eur J Med Chem, 2022):
pIC50: −log10 of the molar value. Calls of active or inactive are those of the source. The calls are words filed in the database; no cut-off is given here.

Experiments:
Histone deacetylase 8 = target: T1, Histone deacetylase 8 (Homo sapiens, UniProt Q9BY41); experiment: Inhibition of recombinant human HDAC8 using FLUOR DE LYS as substrate preincubated for 15 mins followed by substrate addition measured after 1 hrs by fluorescence plate reader analysis
T1 sequence (Q9BY41 whole entry): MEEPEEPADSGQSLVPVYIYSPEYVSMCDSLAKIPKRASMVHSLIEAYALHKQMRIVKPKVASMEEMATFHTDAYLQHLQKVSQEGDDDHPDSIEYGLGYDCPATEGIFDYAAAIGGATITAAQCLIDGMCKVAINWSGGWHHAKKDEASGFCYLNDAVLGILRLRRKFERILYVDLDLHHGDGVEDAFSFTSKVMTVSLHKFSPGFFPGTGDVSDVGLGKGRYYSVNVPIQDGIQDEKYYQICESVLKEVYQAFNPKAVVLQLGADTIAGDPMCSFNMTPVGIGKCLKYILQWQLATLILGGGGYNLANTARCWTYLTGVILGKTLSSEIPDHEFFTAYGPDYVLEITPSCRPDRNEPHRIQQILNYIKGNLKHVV
Summary of the method: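 Kit recombinant human HDAC8 (0.45 U/reaction) was preincubated 15 min with compound (0.5% DMSO; DMSO-only control). Fluor de Lys substrate was then added at 50 µM final and the reaction ran 1 h at 30 °C. It was quenched with 2 µM TSA in Developer II for a further 1 h at 30 °C, and fluorescence read at ex 370/em 450 nm. IC50 came from nonlinear dose–response fitting.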

[1] = target: T2, Histone deacetylase 8 (Homo sapiens) (UniProt Q9BY41); experiment: Inhibition of HDAC8 in human HCT-116 cells assessed as increase in acetylation level of SMC3 at 10 uM measured after 24 hrs by Western blot analysis; assay type: cell-based
T2 sequence (whole entry): T1 sequence (Q9BY41 whole entry)
Summary of the method: (§1)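 HCT116 or U937 cells were treated at 10 µM for 24–48 h and lysed in NP40 buffer with protease/phosphatase inhibitors. 50 µg protein was resolved by SDS-PAGE and probed with anti-acetyl-SMC3 (Lys105/106, 1:1000), normalized to GAPDH (1:3000). PCI served as positive control, and band intensities were semi-quantified by densitometry.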

[2] = target: T3, Polyamine deacetylase HDAC10 (Homo sapiens, UniProt Q969S8); experiment: Inhibition of recombinant human N-terminal FLAG tagged HDAC10 expressed in baculovirus infected Sf9 insect cells using fluorogenic substrate measured after 30 mins by fluorescence plate reader analysis
T3 sequence (Q969S8 whole entry): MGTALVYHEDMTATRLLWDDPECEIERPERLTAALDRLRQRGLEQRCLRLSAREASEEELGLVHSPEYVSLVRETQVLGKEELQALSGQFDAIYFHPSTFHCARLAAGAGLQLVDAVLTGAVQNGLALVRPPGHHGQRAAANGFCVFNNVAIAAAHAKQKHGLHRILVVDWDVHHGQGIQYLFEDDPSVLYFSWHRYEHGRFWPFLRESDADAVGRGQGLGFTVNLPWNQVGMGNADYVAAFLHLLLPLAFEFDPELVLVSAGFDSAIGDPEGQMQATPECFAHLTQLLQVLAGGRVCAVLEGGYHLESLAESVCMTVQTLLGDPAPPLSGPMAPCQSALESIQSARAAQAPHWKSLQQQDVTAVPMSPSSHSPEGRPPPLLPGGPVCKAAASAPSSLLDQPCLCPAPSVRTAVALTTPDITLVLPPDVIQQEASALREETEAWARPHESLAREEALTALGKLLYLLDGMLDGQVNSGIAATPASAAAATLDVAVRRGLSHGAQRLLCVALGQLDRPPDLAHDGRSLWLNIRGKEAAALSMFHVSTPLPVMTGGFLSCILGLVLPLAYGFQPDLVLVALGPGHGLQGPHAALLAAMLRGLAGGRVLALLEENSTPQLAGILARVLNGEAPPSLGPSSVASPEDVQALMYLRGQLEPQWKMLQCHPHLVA

Histone deacetylase 1 = Histone deacetylase 1 (Homo sapiens, UniProt Q13547); experiment: Inhibition of recombinant human full length C-terminal FLAG/His-tagged HDAC1 expressed in Sf9 insect cells using ZMAL (Z-(Ac)Lys-AMC as substrate measured after 90 mins by fluorescence plate reader analysis
[3] = Cytotoxicity against mouse NIH3T3 cells assessed as inhibition of cell growth by neutral red uptake assay
U-937 = experiment: Antiproliferation activity against human U-937 cells assessed as reduction in cell viability at 5 to 50 uM measured after 48 hrs by CCK-8 assay; assay type: functional, cell-based; settings: dose 5-50 µM
Summary of the method: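 U937 cells were exposed in triplicate to 1, 5, 10 and 50 µM for 24 and 48 h. CCK-8 (WST-8) reagent was then added, with 3 h further incubation at 37 °C, and absorbance was read at 450 nm to give viability.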

Homo sapiens = species: Homo sapiens; experiment: Selectivity index, ratio of IC50 for inhibition of recombinant human full length C-terminal FLAG/His-tagged HDAC1 expressed in Sf9 insect cells to IC50 for inhibition recombinant human HDAC8
Summary of the method: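 HDAC1 and HDAC6 IC50 values from the ZMAL fluorogenic assay: 37 °C for 90 min, then trypsin/TSA development, read at ex 390/em 460 nm. HDAC8 IC50 from the kit enzyme (0.45 U/reaction), 0.5% DMSO, 15 min preincubation with compound, 50 μM Fluor de Lys substrate, 1 h at 30 °C. HDAC8 reaction quenched with TSA (2 μM) in developer, 1 h, read at ex 370/em 450 nm, IC50 by nonlinear regression. Ratio of IC50s.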

[4] = target: T2, Histone deacetylase 8 (Homo sapiens); experiment: Inhibition of HDAC8 in human U-937 cells assessed as increase in acetylation level of SMC3 at 10 uM measured after 48 hrs by Western blot analysis; assay type: cell-based; summary of the method: as §1

Chain of Histone deacetylase 1 (Q13547 whole entry): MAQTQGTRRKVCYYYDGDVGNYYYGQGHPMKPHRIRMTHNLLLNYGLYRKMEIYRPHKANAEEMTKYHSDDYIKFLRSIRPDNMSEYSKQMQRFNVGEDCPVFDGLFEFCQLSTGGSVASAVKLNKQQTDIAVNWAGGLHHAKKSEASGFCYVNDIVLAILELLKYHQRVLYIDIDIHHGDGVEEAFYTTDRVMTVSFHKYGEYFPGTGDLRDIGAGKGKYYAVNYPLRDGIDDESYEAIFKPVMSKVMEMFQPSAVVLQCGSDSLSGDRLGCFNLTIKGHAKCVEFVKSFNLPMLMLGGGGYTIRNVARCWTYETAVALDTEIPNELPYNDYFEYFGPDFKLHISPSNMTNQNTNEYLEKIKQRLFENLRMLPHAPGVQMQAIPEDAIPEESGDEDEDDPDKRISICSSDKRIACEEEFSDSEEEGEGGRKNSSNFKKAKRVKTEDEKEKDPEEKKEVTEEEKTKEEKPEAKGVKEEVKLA

SMILES | pIC50 (Histone deacetylase 8) | inhibition [1] | pIC50 [2] | pIC50 (Histone deacetylase 1) | CC50 [3] | Activity (U-937) | Ratio IC50 (Homo sapiens) | inhibition [4]
O=C(NO)c1ccc(CNC(=O)N2CCC(N3C(=O)[C@H](c4ccccc4)[C@H]3c3ccccc3)CC2)cc1 (racemic) | 7.38 | Active | 5.18 | 5.38 | 101 µM | Active | 100 | Active
O=C(NO)c1ccc(CNC(=O)N2CCC(N3CC(c4ccccc4)(c4ccccc4)C3=O)CC2)cc1 | 7.00 | Active | 5.19 | 5.37 | 40 µM | Active | 43 | Active
O=C(NO)c1ccc(CC(=O)N2CCC(N3CC(c4ccccc4)(c4ccccc4)C3=O)CC2)cc1 | 6.95 | Active | 5.29 | 5.01 | 48 µM | Active | 86 | Active
